Experimental data reported in ChEMBL document CHEMBL5230144, “Synthesis and Biological Evaluation of Celastrol Derivatives with Improved Cytotoxic Selectivity and Antitumor Activities” (J Nat Prod, 2021).
pIC50: −log10 of the molar value. The source made the active and inactive calls. The calls are words filed in the database; no cut-off is given here.

Columns and labels:
MCF7 = test: cells; details: Homo sapiens, MCF7, 48 h
MDA-MB-231 = test: cells; details: Homo sapiens, MDA-MB-231, 48 h
KB = test: cells; details: Homo sapiens, 48 h
A549 = test: cells; details: Homo sapiens, A549, 48 h
[1] = target: T1, Heat shock protein HSP 90-beta/Hsp90 co-chaperone Cdc37 (Homo sapiens, UniProt P08238+Q16543); test: Disruption of His-tagged full length HSP90 (unknown origin)/GST-tagged Cdc37 (unknown origin) at 50 uM measured after 1 hr by HTRF method; assay type: protein-complex assay
T1 sequence (P08238 whole entry): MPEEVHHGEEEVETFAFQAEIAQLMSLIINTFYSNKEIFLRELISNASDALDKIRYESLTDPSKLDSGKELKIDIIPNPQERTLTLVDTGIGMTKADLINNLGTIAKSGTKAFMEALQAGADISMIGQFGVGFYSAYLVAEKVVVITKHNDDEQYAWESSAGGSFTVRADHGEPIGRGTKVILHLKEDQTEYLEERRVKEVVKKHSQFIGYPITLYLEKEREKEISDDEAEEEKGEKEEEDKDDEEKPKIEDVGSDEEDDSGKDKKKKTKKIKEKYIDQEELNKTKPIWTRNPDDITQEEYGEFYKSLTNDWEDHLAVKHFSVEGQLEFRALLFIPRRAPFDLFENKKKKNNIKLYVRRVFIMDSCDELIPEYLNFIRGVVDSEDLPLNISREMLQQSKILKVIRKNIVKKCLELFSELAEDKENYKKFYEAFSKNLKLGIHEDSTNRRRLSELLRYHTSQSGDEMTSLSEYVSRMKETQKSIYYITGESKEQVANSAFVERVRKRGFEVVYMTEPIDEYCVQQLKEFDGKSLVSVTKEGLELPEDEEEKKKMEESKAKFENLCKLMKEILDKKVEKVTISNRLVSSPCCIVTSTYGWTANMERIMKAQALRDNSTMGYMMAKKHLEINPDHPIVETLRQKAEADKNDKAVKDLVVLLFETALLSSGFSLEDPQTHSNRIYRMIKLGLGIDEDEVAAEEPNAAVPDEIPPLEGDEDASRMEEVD
T1 sequence (Q16543 whole entry): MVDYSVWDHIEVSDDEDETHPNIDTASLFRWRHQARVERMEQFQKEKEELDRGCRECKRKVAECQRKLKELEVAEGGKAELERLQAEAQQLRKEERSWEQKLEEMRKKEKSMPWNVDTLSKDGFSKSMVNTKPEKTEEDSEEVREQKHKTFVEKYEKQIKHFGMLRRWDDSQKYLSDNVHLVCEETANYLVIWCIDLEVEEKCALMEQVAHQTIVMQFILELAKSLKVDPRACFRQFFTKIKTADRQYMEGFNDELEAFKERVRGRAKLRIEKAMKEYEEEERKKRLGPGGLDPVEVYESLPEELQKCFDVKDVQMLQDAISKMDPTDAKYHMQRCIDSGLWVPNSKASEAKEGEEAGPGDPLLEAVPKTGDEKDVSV
How it was run: (§1)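 HTRF in PBS with […], pH 7.3: His-tagged full-length Hsp90 and GST-tagged Cdc37 (each 250 nM final) with compound, 37 °C for 1 h. Anti-GST-Cryptate and anti-6His-XL665 then added for 0.5 h at 37 °C. Time-resolved fluorescence read at ex 320 nm, em 665/620 nm; ratio (665/620) × 10 000.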

[2] = target: T1, Heat shock protein HSP 90-beta/Hsp90 co-chaperone Cdc37; test: Disruption of His-tagged full length HSP90 (unknown origin)/GST-tagged Cdc37 (unknown origin) measured after 1 hr by HTRF method; assay type: protein-complex assay
How it was run: as §1

[3] = Toxicity in nude mouse xenografted with human MDA-MB-231 cells assessed as damage to kidney at 10 mg/kg, po measured after 26 days by Hand E staining method; assay type: organism-based; details: in vivo, 624 h, time 26 day
How it was run: (§2)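 Female athymic nude mice (5–6 weeks) bore MDA-MB-231 xenografts and were randomized (n = 6) once tumors averaged about 100 mm³. They were dosed orally at 10 mg/kg, alongside vehicle and carboplatin (10 mg/kg) groups. On the last day of administration, heart, liver, lungs and kidneys were examined by HE staining.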

[4] = Toxicity in nude mouse xenografted with human MDA-MB-231 cells assessed as decrease of red blood cells at 10 mg/kg, po measured after 26 days; assay type: organism-based; details: in vivo, 624 h, time 26 day
How it was run: (§3)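 Female athymic nude mice (5–6 weeks) bore MDA-MB-231 xenografts and were randomized (n = 6) at a mean tumor volume of about 100 mm³. They received 10 mg/kg orally, with vehicle and carboplatin (10 mg/kg) groups. On the final day of administration, a routine blood examination counted white blood cells, red blood cells and platelets, compared against vehicle.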

HUVEC = test: Antimigratory activity against human HUVEC cells assessed as inhibition of cell migration at 0.1 uM measured after 12 to 24 hrs by wound scratch assay; assay type: functional, cell-based; details: time 12-24 hrs
How it was run: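 HUVEC monolayers were scratched and treated, with wound closure imaged at 0, 12 and 24 h. Migration was quantified as a migration ratio relative to 0 h.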

[5] = Toxicity in nude mouse xenografted with human MDA-MB-231 cells assessed as damage to lungs at 10 mg/kg, po measured after 26 days by Hand E staining method; assay type: organism-based; details: in vivo, 624 h, time 26 day
How it was run: as §2

[6] = Toxicity in nude mouse xenografted with human MDA-MB-231 cells assessed as damage to liver at 10 mg/kg, po measured after 26 days by Hand E staining method; assay type: organism-based; details: in vivo, 624 h, time 26 day
How it was run: as §2

[7] = Toxicity in nude mouse xenografted with human MDA-MB-231 cells assessed as decrease of white blood cells at 10 mg/kg, po measured after 26 days; assay type: organism-based; details: in vivo, 624 h, time 26 day
How it was run: as §3

[8] = Cytotoxicity against human mesenchymal bone marrow stem cells measured after 48 hrs by MTT assay; assay type: toxicity, cell-based
[9] = Toxicity in nude mouse xenografted with human MDA-MB-231 cells assessed as damage to heart at 10 mg/kg, po measured after 26 days by Hand E staining method; assay type: organism-based; details: in vivo, 624 h, time 26 day
How it was run: as §2

[10] = Toxicity in nude mouse xenografted with human MDA-MB-231 cells assessed as decrease of platelets at 10 mg/kg, po measured after 26 days; assay type: organism-based; details: in vivo, 624 h, time 26 day
How it was run: as §3

[11] = Toxicity in nude mouse xenografted with human MDA-MB-231 cells assessed as decrease of body weight at 10 mg/kg, po measured after 26 days; assay type: organism-based; details: in vivo, 624 h, time 26 day
How it was run: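 Female athymic nude mice, 5−6 weeks old, carrying MDA-MB-231 xenografts; randomized at about 100 mm³ tumor volume, n = 6 per group. Groups were vehicle, carboplatin 10 mg/kg, celastrol 10 mg/kg and test compound 10 mg/kg oral. Body weight tracked from day 16 to day 26; blood counts taken on the last day.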

Structure (SMILES): CC1=C(O)C(=O)C=C2C1=CC=C1[C@@]2(C)CC[C@@]2(C)[C@@H]3C[C@](C)(C(=O)OCCC(C)C)CC[C@]3(C)CC[C@]12C
- pIC50 (MCF7): 5.70
- pIC50 (MDA-MB-231): 5.96
- pIC50 (KB): 5.72
- pIC50 (A549): 5.38
- inhibition [1]: 87.8%

Structure (SMILES): CC1=C(O)C(=O)C=C2C1=CC=C1[C@@]2(C)CC[C@@]2(C)[C@@H]3C[C@](C)(C(=O)OCCBr)CC[C@]3(C)CC[C@]12C
- pIC50 (MCF7): 5.96
- pIC50 (MDA-MB-231): 7.00
- pIC50 (KB): 6.00
- pIC50 (A549): 5.80
- inhibition [1]: 86.3%

Structure (SMILES): C#CCOC(=O)[C@]1(C)CC[C@]2(C)CC[C@]3(C)C4=CC=C5C(=CC(=O)C(O)=C5C)[C@]4(C)CC[C@@]3(C)[C@@H]2C1
- pIC50 [2]: 5.77

Structure (SMILES): CCOC(=O)[C@]1(C)CC[C@]2(C)CC[C@]3(C)C4=CC=C5C(=CC(=O)C(O)=C5C)[C@]4(C)CC[C@@]3(C)[C@@H]2C1
- pIC50 (MCF7): 6.00
- pIC50 (MDA-MB-231): 6.15
- pIC50 (KB): 6.00
- pIC50 (A549): 5.77
- inhibition [1]: 85.7%

Structure (SMILES): CC1=C(O)C(=O)C=C2C1=CC=C1[C@@]2(C)CC[C@@]2(C)[C@@H]3C[C@](C)(C(=O)OCc4ccccc4C)CC[C@]3(C)CC[C@]12C
- pIC50 [2]: 5.00

Structure (SMILES): CCCCOC(=O)[C@]1(C)CC[C@]2(C)CC[C@]3(C)C4=CC=C5C(=CC(=O)C(O)=C5C)[C@]4(C)CC[C@@]3(C)[C@@H]2C1
- pIC50 (MCF7): 6.22
- pIC50 (MDA-MB-231): 6.05
- pIC50 (KB): 6.22
- pIC50 (A549): 5.89
- inhibition [1]: 86%

Structure (SMILES): COCCCOC(=O)[C@]1(C)CC[C@]2(C)CC[C@]3(C)C4=CC=C5C(=CC(=O)C(O)=C5C)[C@]4(C)CC[C@@]3(C)[C@@H]2C1
- pIC50 (MCF7): 6.22
- pIC50 (MDA-MB-231): 6.40
- pIC50 (KB): 6.22
- pIC50 (A549): 6.00
- inhibition [1]: 88.8%

Structure (SMILES): CC1=C(O)C(=O)C=C2C1=CC=C1[C@@]2(C)CC[C@@]2(C)[C@@H]3C[C@](C)(C(=O)OCc4cccc(C)c4)CC[C@]3(C)CC[C@]12C
- pIC50 [2]: 5.21

Structure (SMILES): COCCOC(=O)[C@]1(C)CC[C@]2(C)CC[C@]3(C)C4=CC=C5C(=CC(=O)C(O)=C5C)[C@]4(C)CC[C@@]3(C)[C@@H]2C1
- pIC50 [2]: 5.17

Structure (SMILES): CC1=C(O)C(=O)C=C2C1=CC=C1[C@@]2(C)CC[C@@]2(C)[C@@H]3C[C@](C)(C(=O)O)CC[C@]3(C)CC[C@]12C [CELASTROL]
- pIC50 (MCF7): 5.92
- Activity [3]: Toxic
- Activity [4]: Toxic
- Activity (HUVEC): inactive
- Activity [5]: Toxic
- pIC50 (MDA-MB-231): 6.05
- Activity [6]: Toxic
- pIC50 (KB): 5.77
- Activity [7]: Toxic
- IC50 at 48 h [8]: 700 nM
- pIC50 (A549): 5.74
- inhibition [1]: 82.3%
- Activity [9]: Toxic
- Activity [10]: Toxic

Structure (SMILES): C#CCOC(=O)[C@]1(C)CC[C@]2(C)CC[C@]3(C)C4=CC=C5C(=CC(=O)C(OC(=O)N6CCC(N7CCCCC7)CC6)=C5C)[C@]4(C)CC[C@@]3(C)[C@@H]2C1
- Activity [11]: Toxic
- Activity [3]: Non-Toxic
- Activity [4]: Non-Toxic
- Activity [5]: Non-Toxic
- pIC50 (MDA-MB-231): 6.70
- Activity [6]: Non-Toxic
- Activity [7]: Non-Toxic
- IC50 at 48 h [8]: 2800 nM
- Activity [9]: Non-Toxic
- Activity [10]: Non-Toxic

Structure (SMILES): C=CCOC(=O)[C@]1(C)CC[C@]2(C)CC[C@]3(C)C4=CC=C5C(=CC(=O)C(O)=C5C)[C@]4(C)CC[C@@]3(C)[C@@H]2C1
- pIC50 (MCF7): 6.40
- pIC50 (MDA-MB-231): 6.10
- pIC50 (KB): 6.52
- pIC50 (A549): 6.10
- inhibition [1]: 89.9%

Structure (SMILES): CC1=C(O)C(=O)C=C2C1=CC=C1[C@@]2(C)CC[C@@]2(C)[C@@H]3C[C@](C)(C(=O)OCC4CCCCC4)CC[C@]3(C)CC[C@]12C
- pIC50 [2]: 5.54

Structure (SMILES): CC1=C(O)C(=O)C=C2C1=CC=C1[C@@]2(C)CC[C@@]2(C)[C@@H]3C[C@](C)(C(=O)OCCCl)CC[C@]3(C)CC[C@]12C
- pIC50 (MCF7): 5.74
- pIC50 (MDA-MB-231): 6.10
- pIC50 (KB): 5.72
- pIC50 (A549): 5.20
- inhibition [1]: 87%

Structure (SMILES): CCCOC(=O)[C@]1(C)CC[C@]2(C)CC[C@]3(C)C4=CC=C5C(=CC(=O)C(O)=C5C)[C@]4(C)CC[C@@]3(C)[C@@H]2C1
- pIC50 (MCF7): 6.30
- pIC50 (MDA-MB-231): 6.10
- pIC50 (KB): 6.22
- pIC50 (A549): 5.96
- inhibition [1]: 87.4%

Structure (SMILES): CC1=C(O)C(=O)C=C2C1=CC=C1[C@@]2(C)CC[C@@]2(C)[C@@H]3C[C@](C)(C(=O)OCc4ccccc4)CC[C@]3(C)CC[C@]12C
- pIC50 (MCF7): 6.15
- pIC50 (MDA-MB-231): 6.40
- pIC50 (KB): 6.22
- IC50 at 48 h [8]: 1000 nM
- pIC50 (A549): 5.89
- inhibition [1]: 90.1%
- pIC50 [2]: 5.62

Structure (SMILES): COC(=O)[C@]1(C)CC[C@]2(C)CC[C@]3(C)C4=CC=C5C(=CC(=O)C(O)=C5C)[C@]4(C)CC[C@@]3(C)[C@@H]2C1 [PRISTIMERIN]
- pIC50 (MCF7): 6.05
- pIC50 (MDA-MB-231): 6.10
- pIC50 (KB): 6.05
- pIC50 (A549): 5.96
- inhibition [1]: 83.1%
